Data on five compounds can be found in ChEMBL document CHEMBL1148398, “Design, synthesis, and biological evaluation of thio-containing compounds with serum HDL-cholesterol-elevating properties” (2004).

Holding throughout (assay type): functional
Experiment [1] concerns Cricetinae gen. sp. In words: Percent change in total plasma cholesterol following oral administration of compound in hypercholesterolemic hamsters at 100 mg/kg/day for 14 days. The essentials: (§1)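 Male Syrian Golden hamsters pre-fed chow plus 0.25% cholesterol for 2 weeks and kept on it. Dosed 100 mg/kg/day by oral gavage in 2% Tween 80/saline for 14 days. Serum total cholesterol and glycerol-blanked triglycerides read enzymatically; lipoproteins separated by FPLC with cholesterol measured in each fraction. % change versus vehicle controls; six per group, p < 0.05.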

In experiment [2] the test system is Cricetinae gen. sp. Briefly: Percent change in triglycerides following oral administration of compound in hypercholesterolemic hamsters at 100 mg/kg/day for 14 days. The essentials:
as §1

Experiment [3] deals with Cricetinae gen. sp. In words: Percent change in very low-density lipoprotein cholesterol following oral administration of compound in hypercholesterolemic hamsters at 100 mg/kg/day for 14 days. The essentials: as §1
In experiment [4] the test system is Cricetinae gen. sp. Briefly: Percent change in high-density lipoprotein cholesterol following oral administration of compound in hypercholesterolemic hamsters at 100 mg/kg/day for 14 days. The method, boiled down: as §1
Experiment [5] relates to Cricetinae gen. sp. Briefly: Percent change in low-density lipoprotein cholesterol following oral administration of compound in hypercholesterolemic hamsters at 100 mg/kg/day for 14 days. The essentials: as §1
Experiment [6] concerns Rattus norvegicus. In words: Percent change in total plasma cholesterol following oral administration of compound in normal chow-fed rats at 100 mg/kg/day for 4 days. The method, boiled down:
(§2)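 Chow-fed male Sprague–Dawley CD rats, 60–80 g, gavaged 100 mg/kg/day for 4 days in 1.3% Tween 80/0.25% CMC. Fasted overnight, bled 24 h after the last dose. Total cholesterol and glycerol-blanked triglycerides read enzymatically; lipoproteins by FPLC with cholesterol per fraction. % change versus control; six per group, p < 0.05.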

The test system of experiment [7] is Rattus norvegicus. In words: Percent change in total plasma cholesterol in hypercholesterolemic rats dosed at 100 mg/kg/day for 8 days.
Experiment [8] relates to Rattus norvegicus. Briefly: Percent change in high-density lipoprotein cholesterol following oral administration of compound in normal chow-fed rats at 100 mg/kg/day for 4 days. The essentials: as §2
The test system of experiment [9] is Rattus norvegicus. Briefly: Percent change in high-density lipoprotein cholesterol in hypercholesterolemic rats dosed at 100 mg/kg/day for 8 days.
Experiment [10] deals with Rattus norvegicus. In words: Percent change in low-density lipoprotein cholesterol following oral administration of compound in normal chow-fed rats at 100 mg/kg/day for 4 days. The essentials: as §2
Experiment [11] deals with Rattus norvegicus. In words: Percent change in triglycerides in hypercholesterolemic rats at a dose of 100 mg/kg/day for 8 days.
The test system of experiment [12] is Rattus norvegicus. Briefly: Percent change in very low-density lipoprotein cholesterol following oral administration of compound in normal chow-fed rats at 100 mg/kg/day for 4 days. The method, boiled down:
as §2

For experiment [13], the system named is Rattus norvegicus. In words: Percent change in triglycerides following oral administration of compound in normal chow-fed rats at 100 mg/kg/day for 4 days. The method, boiled down:
as §2

Regarding `CCN1CC(=O)N(c2ccccc2C(C)C)C1=S`, the Change is on record as -5.9% with Cricetinae gen. sp. [1]; -10.1% in the experiment on Cricetinae gen. sp. [2]; -4.5% in the experiment with Cricetinae gen. sp. [3]; 19.5% with Cricetinae gen. sp. [4]; -41% in the experiment with Cricetinae gen. sp. [5]; 111.4% with Rattus norvegicus [6]. Also, the Change with Rattus norvegicus [7] amounted to 71%; in the experiment with Rattus norvegicus [8], 90.6%; with Rattus norvegicus [9], 201%; with Rattus norvegicus [10] it was 24.6%; in the experiment with Rattus norvegicus [11], 10%; in the experiment with Rattus norvegicus [12] it was 73.7%. Further, in the experiment on Rattus norvegicus [13], the Change is recorded as -27.5%.

Regarding `Cc1ccc(C)c(N2C(=O)CON(C)C2=S)c1`, the Change in the experiment with Cricetinae gen. sp. [1] is on record as -13.8%; in the experiment on Cricetinae gen. sp. [2] it was -23.8%; in the experiment on Cricetinae gen. sp. [3], -25.5%; in the experiment with Cricetinae gen. sp. [4], 48.3%; in the experiment on Cricetinae gen. sp. [5] it was -40.1%; in the experiment on Rattus norvegicus [6], 75.2%. In addition, the Change in the experiment on Rattus norvegicus [7] turned out to be 28%; with Rattus norvegicus [8] it was 87.2%; with Rattus norvegicus [9] it was 72%; with Rattus norvegicus [10], 9.1%; with Rattus norvegicus [11], 26%; with Rattus norvegicus [12], 61.5%. Further, the Change in the experiment with Rattus norvegicus [13] is given as -31.6%.

With `CCN1CC(=O)N(c2c(C)cccc2Cl)C1=S`, the Change with Cricetinae gen. sp. [1] is -32.2%; in the experiment with Cricetinae gen. sp. [2], -77.1%; in the experiment on Cricetinae gen. sp. [3] it was -74.4%; in the experiment on Cricetinae gen. sp. [4], 13.8%; in the experiment on Cricetinae gen. sp. [5] it was -39.1%; in the experiment with Rattus norvegicus [6] it was 79.8%. In addition, the Change is given as -34% in the experiment on Rattus norvegicus [7]; 62.9% in the experiment on Rattus norvegicus [8]; 222% in the experiment on Rattus norvegicus [9]; -35% with Rattus norvegicus [10]; -20% in the experiment with Rattus norvegicus [11]; 41.4% in the experiment with Rattus norvegicus [12]. Further, the Change in the experiment on Rattus norvegicus [13] is reported as -57.1%.

On to `CCN1CCC(=O)N(c2c(C)cccc2C)C1=S`, for which the Change in the experiment with Cricetinae gen. sp. [1] is -3%; in the experiment with Cricetinae gen. sp. [2], 8.6%; in the experiment on Cricetinae gen. sp. [3], 22.7%; with Cricetinae gen. sp. [4] it was 0.7%; with Cricetinae gen. sp. [5], 24%; in the experiment on Rattus norvegicus [6], 70.4%. Also, the Change in the experiment with Rattus norvegicus [7] is reported as 11%; in the experiment with Rattus norvegicus [8] it was 97.4%; with Rattus norvegicus [9] it was 184%; in the experiment on Rattus norvegicus [10], 0%; in the experiment with Rattus norvegicus [11], -12%; with Rattus norvegicus [12], -5.2%. Also, the Change in the experiment on Rattus norvegicus [13] is -11.4%.

With `COc1ccc(Cl)cc1N1C(=O)CON(C)C1=S`, the Change with Cricetinae gen. sp. [1] is reported as -7.9%; in the experiment on Cricetinae gen. sp. [2] it was -26.5%; with Cricetinae gen. sp. [3], -32.6%; in the experiment with Cricetinae gen. sp. [4], 23.5%; with Cricetinae gen. sp. [5], -20.2%; in the experiment on Rattus norvegicus [6], 67.7%. The Change in the experiment with Rattus norvegicus [7] came out at 44%; in the experiment on Rattus norvegicus [8], 71.3%; in the experiment with Rattus norvegicus [9], 78%; with Rattus norvegicus [10] it was 8.6%; in the experiment on Rattus norvegicus [11] it was 7%; in the experiment with Rattus norvegicus [12], 25%. The Change in the experiment with Rattus norvegicus [13] was -7.4%.
